Source: ChEMBL document CHEMBL4014311, “Discovery of a Hepatitis C Virus NS5B Replicase Palm Site Allosteric Inhibitor (BMS-929075) Advanced to Phase 1 Clinical Studies” (J Med Chem, 2017)

Legend:
[1] = Metabolic stability in rat liver microsomes assessed as parent compound remaining after 10 mins; assay type: ADME, microsome; details: read-out: Stability
[2] = Lipophilicity, log D of the compound at pH 6.5 by shake flask method; assay type: physicochemical; details: buffer
[3] = Clearance in Sprague-Dawley rat at 6 mg/kg, po via gavage by LC-MS/MS analysis; assay type: ADME, organism-based; details: in vivo
[4] = Half life in monkey liver microsomes; assay type: ADME, Macaca mulatta, microsome; details: rhesus monkey
[5] = Half life in rat liver microsomes; assay type: ADME, microsome
Hepatitis C virus [6] = experiment: Antiviral activity against HCV genotype 1a infected in human HuH7 cells after 3 days by luciferase reporter assay; assay type: functional, cell-based, Hepacivirus hominis, subtype 1a; details: Hepatitis C virus, subtype 1a, Huh-7, 72 h; read-out: EC50
[7] = Half life in dog liver microsomes; assay type: ADME, Canis lupus familiaris, microsome
Cytochrome P450 3A4 = Cytochrome P450 3A4 (Homo sapiens, UniProt P08684); experiment: Inhibition of microsomal CYP3A4 (unknown origin); assay type: ADME
[8] = Membrane permeability at pH 7.4 by PAMPA; assay type: physicochemical; details: read-out: permeability
[9] = Metabolic stability in human liver microsomes assessed as parent compound remaining after 10 mins; assay type: ADME, microsome; details: read-out: Stability
[10] = Half life in human liver microsomes; assay type: ADME, microsome
Hepatitis C virus [11] = experiment: Antiviral activity against HCV genotype 1b infected in human HuH7 cells after 3 days by luciferase reporter assay; assay type: functional, cell-based, Hepacivirus hominis; details: Hepatitis C virus, genotype 1b, Huh-7, 72 h; read-out: EC50
[12] = Drug uptake in Sprague-Dawley rat plasma at 6 mg/kg, po via gavage after 6 hrs by LC-MS/MS analysis; assay type: ADME, organism-based
How it was run: (§1)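 Fasted rats were dosed orally in 90:10 PEG-400/ethanol; 6 h livers came from satellite animals. In the screening variant, n = 2 and plasma was taken to 6 h with livers at the terminal point. Livers were rinsed, blotted, weighed and homogenized in 2 volumes of 80% acetonitrile in HBSS per gram, then centrifuged. Supernatant and plasma were analysed by LC/MS/MS.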

[13] = Drug uptake in Sprague-Dawley rat liver at 6 mg/kg, po via gavage after 6 hrs by LC-MS/MS analysis; assay type: ADME, organism-based; details: read-out: Drug uptake; how it was run: as §1
[14] = Inhibition of HCV genotype 1b NS5B replicase C316N mutant infected in human HuH7 cells assessed as reduction of viral replication after 3 days by luciferase reporter assay; assay type: cell-based, Hepatitis C virus subtype 1b; details: Hepatitis C virus, Huh-7, 72 h
Cytochrome P450 2C8 = molecular target: T1, Cytochrome P450 2C8 (Homo sapiens, UniProt P10632); experiment: Inhibition of microsomal CYP2C8 (unknown origin); assay type: ADME
T1 sequence (P10632 whole entry): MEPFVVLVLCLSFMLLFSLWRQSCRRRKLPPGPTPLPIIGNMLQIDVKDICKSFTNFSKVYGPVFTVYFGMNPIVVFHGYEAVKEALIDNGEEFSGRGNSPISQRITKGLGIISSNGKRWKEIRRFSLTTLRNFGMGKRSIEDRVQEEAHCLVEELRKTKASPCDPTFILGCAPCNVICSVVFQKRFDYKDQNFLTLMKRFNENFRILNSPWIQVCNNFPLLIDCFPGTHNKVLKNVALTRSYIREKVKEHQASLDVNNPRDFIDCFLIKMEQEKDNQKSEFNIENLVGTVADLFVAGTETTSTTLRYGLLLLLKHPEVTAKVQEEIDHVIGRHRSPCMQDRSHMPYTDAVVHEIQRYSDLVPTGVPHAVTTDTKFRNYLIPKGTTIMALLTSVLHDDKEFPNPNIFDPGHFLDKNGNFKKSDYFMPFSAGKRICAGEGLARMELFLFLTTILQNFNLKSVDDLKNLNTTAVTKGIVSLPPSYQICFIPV

[15] = molecular target: T2, Nuclear receptor subfamily 1 group I member 2 (Homo sapiens, UniProt O75469); experiment: Transactivation of PXR (unknown origin); assay type: ADME
T2 sequence (O75469 whole entry): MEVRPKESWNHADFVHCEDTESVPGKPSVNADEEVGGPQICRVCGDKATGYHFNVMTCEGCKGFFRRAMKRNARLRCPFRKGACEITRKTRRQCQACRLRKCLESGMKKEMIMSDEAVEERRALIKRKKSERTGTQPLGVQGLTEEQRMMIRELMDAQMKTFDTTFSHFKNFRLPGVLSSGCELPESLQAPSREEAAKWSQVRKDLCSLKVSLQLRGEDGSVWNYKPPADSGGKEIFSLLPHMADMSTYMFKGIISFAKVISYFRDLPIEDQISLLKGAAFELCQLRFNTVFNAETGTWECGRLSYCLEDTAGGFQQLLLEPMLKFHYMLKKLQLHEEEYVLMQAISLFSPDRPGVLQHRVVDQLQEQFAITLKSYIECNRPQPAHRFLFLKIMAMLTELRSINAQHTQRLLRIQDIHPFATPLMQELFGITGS

[16] = Ratio of IC50 for HCV genotype 1b […] replicase to EC50 for HCV genotype 1b infected in human HuH7 cells; design: species or system Hepatitis C virus subtype 1b
[17] = Inhibition of HCV genotype 1b NS5B replicase expressed in Escherichia coli BL21(DE3) using polyA/biotinylated oligo(dT12) as template/primer in presence of [3H]UTP after 60 mins by SPA assay; design: species or system Hepatitis C virus subtype 1b
Rattus norvegicus [18] = experiment: Volume of distribution at steady state in Sprague-Dawley rat at 2 mg/kg, iv by LC/MS/MS analysis; assay type: ADME, organism-based; details: in vivo
How it was run: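 Rats received a 2 mg/kg IV dose in 90:10 PEG-400/ethanol as a 10 min constant-rate jugular infusion. Blood collected predose and at 10, 15, 30, 45, 60 min and 2, 4, 6, 8, 24 h; n = 3. Plasma analyzed by LC/MS/MS. Vss derived by noncompartmental analysis of IV data.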

[19] = AUC in Sprague-Dawley rat at 6 mg/kg, po administered via gavage by LC/MS/MS analysis; assay type: ADME, organism-based; details: in vivo
How it was run: (§2)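 Rats were fasted overnight with free access to water, then dosed by gastric gavage with an […] solution in 90:10 PEG-400/ethanol (v/v), n = 3 per group. EDTA plasma was sampled predose and at 15, 30, 45, 60 min and 2, 4, 6, 8, 24 h, then assayed by LC/MS/MS. Parameters come from noncompartmental analysis: Cmax observed directly, AUC by linear/log trapezoidal summation, F as dose-normalized PO/IV AUC ratio.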

[20] = Drug uptake in Sprague-Dawley rat liver at 6 mg/kg, po administered via gavage after 24 hrs by LC/MS/MS analysis; assay type: ADME, organism-based; details: read-out: Drug uptake; how it was run: as §1
[21] = Ratio of drug uptake in Sprague-Dawley rat liver to plasma at 6 mg/kg, po administered via gavage after 24 hrs by LC/MS/MS analysis; assay type: ADME, organism-based
How it was run: (§3)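 Rats fasted overnight, then dosed by gavage at 6 mg/kg in 90:10 PEG-400/ethanol (v/v). Plasma sampled serially from cannula into EDTA tubes predose and at 15, 30, 45, 60 min and 2, 4, 6, 8, 24 h; n = 3. Livers removed at 6 h (satellite animals) and 24 h, homogenized in 80% acetonitrile/HBSS, assayed by LC/MS/MS. Tmax taken directly from observed data.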

[22] = Tmax in Sprague-Dawley rat at 6 mg/kg, po administered via gavage by LC/MS/MS analysis; assay type: ADME, organism-based; details: in vivo; how it was run: as §3
[23] = Oral bioavailability in Sprague-Dawley rat at 6 mg/kg by LC/MS/MS analysis; assay type: ADME, organism-based; details: in vivo; how it was run: as §2
Hepatitis C virus [24] = experiment: Ratio of EC50 for HCV genotype 1a infected in human HuH7 cells in presence of 40% human serum to EC50 for HCV genotype 1a infected in human HuH7 cells; assay type: functional, Hepacivirus hominis, subtype 1a
Hepatitis C virus [25] = experiment: Ratio of EC50 for HCV genotype 1b infected in human HuH7 cells in presence of 40% human serum to EC50 for HCV genotype-1b infected in human HuH7 cells; assay type: functional, Hepacivirus hominis
[26] = Cytotoxicity against human HuH7 cells after 3 days by CellTiter-Blue assay; assay type: cell-based, Huh-7
Rattus norvegicus [27] = experiment: Half life in Sprague-Dawley rat at 2 mg/kg,iv by LC/MS/MS analysis; assay type: ADME, organism-based; details: in vivo
How it was run: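 A 10 min constant-rate jugular vein infusion was given in 90:10 PEG-400/ethanol (v/v), n = 3 rats. Plasma was sampled predose and at 10, 15, 30, 45, 60 min and 2, 4, 6, 8, 24 h, then assayed by LC/MS/MS. Clearance and apparent terminal t1/2 were estimated by noncompartmental analysis.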

[28] = Cmax in Sprague-Dawley rat at 6 mg/kg, po administered via gavage by LC/MS/MS analysis; assay type: ADME, organism-based; design: dose 6 mg/kg, route oral; details: in vivo; how it was run: as §2
[29] = molecular target: Voltage-gated inwardly rectifying potassium channel KCNH2 (Homo sapiens, UniProt Q12809); experiment: Inhibition of human ERG by thallium flux assay
hERG = hERG (Homo sapiens, UniProt Q12809); experiment: Inhibition of human ERG at 10 uM by patch clamp assay
hERG, sequence (Q12809 whole entry): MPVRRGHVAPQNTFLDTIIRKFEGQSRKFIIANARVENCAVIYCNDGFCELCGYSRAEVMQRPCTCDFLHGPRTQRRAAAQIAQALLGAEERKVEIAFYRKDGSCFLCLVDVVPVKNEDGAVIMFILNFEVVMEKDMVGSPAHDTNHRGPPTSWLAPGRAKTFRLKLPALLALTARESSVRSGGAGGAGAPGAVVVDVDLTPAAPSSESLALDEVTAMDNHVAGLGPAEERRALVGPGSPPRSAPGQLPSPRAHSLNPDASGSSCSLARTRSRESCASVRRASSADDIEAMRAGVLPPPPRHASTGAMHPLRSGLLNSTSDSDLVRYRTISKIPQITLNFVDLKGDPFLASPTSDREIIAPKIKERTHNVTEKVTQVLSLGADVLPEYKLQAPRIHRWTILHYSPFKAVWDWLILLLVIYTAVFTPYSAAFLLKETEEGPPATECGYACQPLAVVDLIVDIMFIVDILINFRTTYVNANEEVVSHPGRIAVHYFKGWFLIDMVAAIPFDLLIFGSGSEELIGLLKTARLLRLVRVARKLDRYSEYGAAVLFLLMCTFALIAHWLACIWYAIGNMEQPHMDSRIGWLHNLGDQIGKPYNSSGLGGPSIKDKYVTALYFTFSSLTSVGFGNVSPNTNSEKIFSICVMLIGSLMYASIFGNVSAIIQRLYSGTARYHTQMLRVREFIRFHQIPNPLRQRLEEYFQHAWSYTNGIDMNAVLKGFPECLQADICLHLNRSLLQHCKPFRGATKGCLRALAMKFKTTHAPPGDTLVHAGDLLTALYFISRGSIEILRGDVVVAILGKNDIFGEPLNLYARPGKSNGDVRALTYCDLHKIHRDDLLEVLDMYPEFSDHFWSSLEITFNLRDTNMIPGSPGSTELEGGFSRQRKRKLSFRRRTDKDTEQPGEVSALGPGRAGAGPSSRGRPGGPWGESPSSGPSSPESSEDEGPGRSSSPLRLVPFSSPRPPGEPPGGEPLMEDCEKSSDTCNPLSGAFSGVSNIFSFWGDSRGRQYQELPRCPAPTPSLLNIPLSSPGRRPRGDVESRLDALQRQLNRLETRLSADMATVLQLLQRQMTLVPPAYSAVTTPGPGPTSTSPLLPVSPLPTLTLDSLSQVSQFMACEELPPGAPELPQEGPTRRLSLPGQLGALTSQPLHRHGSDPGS

Cytochrome P450 3A4, sequence (P08684 whole entry): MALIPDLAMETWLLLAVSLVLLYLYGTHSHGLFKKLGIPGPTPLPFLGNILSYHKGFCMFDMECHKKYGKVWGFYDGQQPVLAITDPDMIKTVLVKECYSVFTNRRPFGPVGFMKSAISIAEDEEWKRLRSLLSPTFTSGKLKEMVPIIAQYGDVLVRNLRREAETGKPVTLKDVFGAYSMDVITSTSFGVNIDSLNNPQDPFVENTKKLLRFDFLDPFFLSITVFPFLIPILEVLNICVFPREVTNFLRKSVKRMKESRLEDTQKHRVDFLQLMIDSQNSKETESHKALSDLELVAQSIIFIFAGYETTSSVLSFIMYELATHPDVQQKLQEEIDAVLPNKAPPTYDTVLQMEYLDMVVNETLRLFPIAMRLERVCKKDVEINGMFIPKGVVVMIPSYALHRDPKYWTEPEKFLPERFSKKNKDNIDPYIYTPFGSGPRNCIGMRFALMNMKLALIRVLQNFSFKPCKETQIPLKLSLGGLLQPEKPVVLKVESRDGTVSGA
Voltage-gated inwardly rectifying potassium channel KCNH2, sequence (Q12809 whole entry): as the sequence (Q12809 whole entry) above

Structure (SMILES)	logD [2]	half-life [4]	half-life [5]	EC50 (Hepatitis C virus [6])	half-life [7]	IC50 (Cytochrome P450 3A4)	Papp [8]	half-life [10]	EC50 (Hepatitis C virus [11])	concentration at 6 h [13]	EC50 [14]	IC50 (Cytochrome P450 2C8)	EC50 [15]	other results
CNC(=O)c1c(-c2ccc(F)cc2)oc2ccc(-c3cc(C(=O)NC4(c5ccccn5)CC4)ccc3C)cc12	5.42	0.333 h	1.02 h	0.0028 µM	0.233 h	4.1 µM	99.9 ×10⁻⁶ cm/s	1.8 h	0.0019 µM	15.7 µM	0.055 µM	1 µM	1.6 µM	remaining at 10 min [1]: 82%; CL/F [3]: 14 mL/min/kg; remaining at 10 min [9]: 89%; concentration at 6 h [12]: 1.64 µM
CNC(=O)c1cccc(-c2ccc3oc(-c4ccc(F)cc4)c(C(=O)NC)c3c2)c1									0.59 µM					Ratio IC50/EC50 [16]: 2; IC50 [17]: 2.2 µM
CNC(=O)c1c(-c2ccc(F)cc2)oc2ccc(-c3cc(C(=O)NC4(c5ncccn5)CC4)ccc3C)cc12	4.76	0.85 h	1.43 h	0.0023 µM	0.767 h	11.4 µM	76.9 ×10⁻⁶ cm/s	> 2 h	0.001 µM	8.7 µM	0.051 µM	3.9 µM	> 50 µM	Vdss (Rattus norvegicus [18]): 6.1 L/kg; AUC [19]: 48.7 µM·h; concentration at 24 h [20]: 0.614 µM; Kp at 24 h [21]: 2.4; Tmax [22]: 4.7 h; bioavailability [23]: > 100%; Ratio EC50 (Hepatitis C virus [24]): 4; Ratio EC50 (Hepatitis C virus [25]): 4; CC50 at 72 h [26]: 20 µM; t1/2 (Rattus norvegicus [27]): 5.3 h; Cmax [28]: 6.7 µM; IC50 [29]: 4.8 µM; inhibition at 10 µM (hERG): 96%
